Compound activity: PubChem, several laboratories
ATG4B inh = inhibitors of human ATG4B cysteine protease; Q9Y4P1; ATG4B cleavage of LC3-PLA2, NBD-HPC fluorescence, 1 h; inhibition, % at 8.33 µM; hit rate 0.51% among 340,000; AID 504462; in the data active = inhibition above about 40%
UCH37 DUB inh = inhibitors of human deubiquitinating enzyme UCH37; Q9Y5K5; purified proteasome/UCH37, Ub-AMC cleavage fluorescence; inhibition, % (no concentration beside the values); hit rate 0.33% among 330,000; AID 588478;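 active = mean inhibition over replicate wells above about 20%, limit read from the data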;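 also: 0% = compound-free wells with enzyme and 100% = wells lacking proteasome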
Target sequence (Q9Y5K5 whole entry, looked up): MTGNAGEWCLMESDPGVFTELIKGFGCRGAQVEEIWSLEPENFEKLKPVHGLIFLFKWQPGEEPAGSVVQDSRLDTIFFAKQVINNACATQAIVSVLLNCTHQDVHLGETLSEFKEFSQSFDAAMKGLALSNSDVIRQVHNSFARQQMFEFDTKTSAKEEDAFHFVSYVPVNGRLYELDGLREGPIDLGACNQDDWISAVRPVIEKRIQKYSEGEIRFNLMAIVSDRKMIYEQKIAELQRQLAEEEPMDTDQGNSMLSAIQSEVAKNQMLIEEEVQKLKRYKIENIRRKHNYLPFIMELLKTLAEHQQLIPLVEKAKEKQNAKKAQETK
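Assay system: Proteasome-bound UCH37. Buffer or medium: pH 7.4 Tris-HCl (50 mM) with ovalbumin, ATP-MgCl2, DTT. Incubation: 30 min preincubation with enzyme, 25 min cleavage at room temperature. Measured by: fluorescence, ex 355 nm, em 460 nm. Read-out basis: percent inhibition. Control set: wells without proteasome as full block, compound-free enzyme plus substrate as uninhibited.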
NadD block = NadD (S. aureus) enzyme inhibition | purified NadD enzyme, colorimetric absorbance read-out | inhibition, % at 20 µM | hit rate 0.78% among 360,000 | AID 602399; in the data active = inhibition above about 26%
SENP1 FRET inh = blocks the human SENP1 SUMO protease catalytic domain; Q9P0U3; recombinant SENP1 catalytic domain, CyPet-SUMO1-YPet FRET cleavage; inhibition, % at 10 µM; hit rate 0.21% among 360,000; AID 624204;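 active = inhibition at least 30% at 10 µM, raw YFP signal under a set limit, fluorescence ratio 0.5 to 1.5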;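 also: 0% = enzyme with DMSO and 100% = no enzyme wells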
Target sequence (Q9P0U3 419-644 limits assumed): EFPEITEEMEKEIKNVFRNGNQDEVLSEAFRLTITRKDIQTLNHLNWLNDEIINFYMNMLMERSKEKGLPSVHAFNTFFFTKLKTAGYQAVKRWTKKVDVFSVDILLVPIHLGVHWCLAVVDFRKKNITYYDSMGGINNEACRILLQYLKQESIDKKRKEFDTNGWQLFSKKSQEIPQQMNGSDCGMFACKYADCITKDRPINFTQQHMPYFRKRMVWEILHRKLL
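Material: hSENP1 catalytic domain, recombinant; medium: Tris pH 8 with BME, BSA, NP40 and catalase; compound: single concentration of 10 µM compound, 0.5% DMSO final; technique: FRET read of cyan and yellow fluorescence; timing: 50 min enzyme reaction, room temperature, light-protected; reagent: SFCypet-SUMO1-SFYpet substrate at 25 nM; control set: no-enzyme low, enzyme-DMSO high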
GRIN3A LBD mod = modulates the human NR3A ligand-binding domain; AID 1259313; NR3A LBD differential scanning fluorimetry, Tm shift; 0% = protein alone, 100% = glycine-bound protein; Tm shift relative to glycine control, % at 25 µM; hit rate 2.5% among 340,000;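 active = melting temperature shift of at least 10% of the positive control shift, at one fixed dose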
* = called active by the depositor; i = inactive; nt = not tested or not shown. Sampled rows, rich in hits. Any-hit rate of the full collection: about 3.6%.

SMILES	ATG4B inh	UCH37 DUB inh	NadD block	SENP1 FRET inh	GRIN3A LBD mod
COCCNC(=S)NN=C(C)c1ccc(OC(F)F)cc1	nt	4	nt	nt	nt
Cc1cc2nc(CCN(Cc3cccnc3)C(=S)Nc3ccc(F)cc3)[nH]c2cc1C	-23	6	3	1	27*
O=C(COc1ccccc1)Nc1cccc(-c2nc3cc4ccccc4cc3[nH]2)c1	-2	i	21	-5	26*
COc1ccc(C(=O)Nc2ccc(NC(=O)c3cc(OC)c(OC)c(OC)c3)cn2)cc1	-17	-50	3	1	1
COc1cccc(CN(C(=O)Cc2c[nH]c3ccccc23)C(C(=O)NC2CCCCC2)c2ccc(C)o2)c1 (stereo not given)	11	3	13	-3	23*
O=C(NN=Cc1ccc(O)c(O)c1)C1CC1	nt	-3	nt	nt	nt
Cc1ccc(NC(=O)Nc2cccnc2)cc1Cl	-4	2	-7	0	31*
O=C(Nc1ccc(Cl)cc1)/C(=C/c1cccc(O)c1)c1nc2ccccc2s1	-2	-2	17	-115	26*
Cc1cc(C)cc(N2C(=O)CC(c3ccccc3)CC2=O)c1	-4	-2	-3	-1	17*
Cc1ccc(S(=O)(=O)Nc2ccc3nc(C)sc3c2)cc1	-14	-4	-2	4	1
CC(C)(C)OC(=O)NN=Cc1c[nH]c2ccccc12	nt	4	nt	nt	nt
Cc1ccc(C)n1Cc1ccc(C(=O)O)cc1	32	30*	3	10	-1
CCOc1ccc(NS(=O)(=O)c2cc(NC(=O)c3ccc(C)cc3)ccc2Cl)cc1	-8	7	19	3	15*
CNc1nc2ccccc2n1N=Cc1cccc(OC)c1OC	nt	-17	nt	nt	nt
O=C(NN=Cc1cccc(Cl)c1)c1n[nH]c2c1CCCC2	nt	6	nt	nt	nt
Cc1cc(Nc2cccc(F)c2)nc(-c2ccccc2O)n1	9	-6	3	1	30*
CCOc1ccc(-c2cc(C(=O)NN=Cc3ccc(O)cc3)c3ccccc3n2)cc1	nt	-77	nt	nt	nt
CC1=CC(=C(C#N)C#N)C=C(C)N1CCN1CCN(C(=O)Nc2ccc(Cl)c(Cl)c2)CC1	-3	-72	10	-4	18*
COC(=O)c1ccc(O)cc1	2	-1	1	1	-2
CCn1nc(C)c(C=NNC(=O)c2ccc3c(c2)OCO3)c1C	nt	2	nt	nt	nt
COc1cc(C=N/N=C2/NC(=O)C(Cc3ccc(F)cc3)S2)ccc1O (stereo not given)	nt	9	nt	nt	nt
Cc1cc2oc(C(=O)Nc3ccc(S(=O)(=O)N4CCCC(C)C4)cc3)cc(=O)c2cc1Cl (stereo not given)	17	-95	28	-4	14*
CCc1ccc[n+](-c2[nH]c(=O)sc2C=NNC([S-])=Nc2ccccc2)c1	nt	22*	nt	nt	nt
CC12CCC(CC1=NNC(=O)COc1ccccc1Cl)C2(C)C (stereo not given)	nt	4	nt	nt	nt
CNC(=S)NN=Cc1cc(C)ccc1C	nt	7	nt	nt	nt
SMILES	ATG4B inh	UCH37 DUB inh	NadD block	SENP1 FRET inh	GRIN3A LBD mod
C(=N\Nc1nc2ccccc2s1)/c1ccc2c(c1)OCO2	-20	nt	0	-2	9
CCOC(=O)c1c(NC(=O)CSc2nnc(C)c(=O)[nH]2)sc2c1CCCC2	38	8	6	1	-7
CC(=NO)C(CN(C)C)=NO	nt	1	nt	nt	nt
OC[C@@H]1[C@@H](c2ccc(Cl)cc2)C(c2ccccc2)=NN1c1ccccc1	0	i	2	-30	24*
COc1cc(NC(=O)COc2ccc3c(C)cc(=O)oc3c2C)cc(OC)c1OC	-2	-7	6	5	14*
O=C(CCc1n[nH]c(=O)[nH]c1=O)NN=Cc1ccc(Br)o1	nt	3	nt	nt	nt
CCCCC(=O)NN=C(C)CC(=O)Nc1ccccc1Br	nt	3	nt	nt	nt
O=C(NC(=S)NCCc1ccccn1)c1ccco1	2	0	-9	1	244*
COc1ccc(-c2nnc(OCc3ccccc3)c3ccccc23)cc1	-6	-1	1	3	16*
O=S(=O)(Nc1cccc(S(=O)(=O)N2CCOCC2)c1)c1ccc(Cl)s1	-2	2	1	-8	1
CN1C(=c2sc(=C3C(=O)N(c4ccccc4)NC3=Nc3ccccc3)n(C)c2=O)C(C)(C)c2ccccc21	nt	5	nt	nt	nt
COc1ccc(-c2cc(O)cc(O)c2)cc1	3	-1	-7	0	11*
O=C(Nc1ccc2nc(-c3ccccc3)[nH]c2c1)c1cccs1	-9	-5	-10	0	30*
Cc1ccc(Nc2c(-c3ccc(C)o3)nc3ncccn23)cc1	5	2	-1	50	-2
Cc1ccc(C(=O)Nc2sc3c(c2C(=O)NCc2ccco2)CCCC3)cc1	0	-349	3	-84	2
Nc1nc2ccc(N3CCOCC3)cc2s1	3	3	2	1	12*
COc1cc(C(=O)N2CCN(C(=O)COc3ccc4ccccc4c3)CC2)cc(OC)c1OC	-9	28*	10	1	1
O=C(Cn1c2ccc(F)cc2c2nc3n(c(=O)c21)CCS3)Nc1ccc(Cl)cc1F	-5	-90	1	0	-2
OC1CCN(C(=S)NCCc2ccccc2)CC1	-5	1	3	1	-1
COc1cc(/C=N/NC(=O)c2nnn(-c3nonc3N)c2C(C)C)ccc1O	-3	nt	6	1	30*
CN(C)c1ccc(NC(=NS(=O)(=O)c2cccs2)c2ccccc2)cc1	nt	7	nt	nt	nt
O=c1[nH]c(C2CCN(S(=O)(=O)c3ccccc3F)CC2)nc2c1nnn2Cc1ccc2c(c1)OCCO2	8	5	23	0	-8
O=C(CCN1C(=O)/C(=C/c2cccs2)SC1=S)Nc1cccc(O)c1	-10	4	-1	-4	11*
CC(=NNC(=O)c1nn(C)cc1Br)c1ccc(NC(=O)c2ccncc2)cc1	nt	1	nt	nt	nt
Cc1cc(C)nc(N=C(N)N2CCCCC2)n1	nt	6	nt	nt	nt
SMILES	ATG4B inh	UCH37 DUB inh	NadD block	SENP1 FRET inh	GRIN3A LBD mod
Clc1ccc(N2CCN(c3ccnc(Cl)n3)CC2)cc1	1	4	-9	2	14*
CCN1C(=O)[C@@H]2[C@@H]3CN(S(=O)(=O)c4ccc(C)cc4)[C@@H](c4ccccc4)[C@@H]3C(=O)C[C@@H]2C1=O	nt	nt	-5	-14	nt
O=C(NN=Cc1ccccc1[N+](=O)[O-])c1ccc(COc2ccccc2-c2ccccc2)cc1	nt	6	nt	nt	nt
COCc1nnc(NS(=O)(=O)c2ccc(OC)cc2)s1	-1	-2	1	-3	0
COc1cccc(C=Nn2c(COc3ccccc3)n[nH]c2=S)c1O	nt	6	nt	nt	nt
CCCCOCCCNC(=O)Cc1cccs1	10	1	0	-3	11*
CC(=NN=C(N)SC1CC(=O)N(c2ccc(Cl)cc2)C1=O)c1cccs1 (stereo not given)	nt	6	nt	nt	nt
COc1cc(/C=C2\CC/C(=C\c3ccc(OCCO)c(OC)c3)C2=O)ccc1OCCO	-2	5	-8	-21	-6
O=C(Nc1ccc(-c2cn3c(n2)SCC3)cc1)c1ccc2ccccc2n1	-23	3	14	5	22*
CC(=NNC(=O)Cc1cccn1C)c1cccs1	nt	6	nt	nt	nt
Cc1nn(C(C)C(=O)NN=Cc2ccc(N(C)C)cc2)c(C)c1[N+](=O)[O-] (stereo not given)	nt	9	nt	nt	nt
